The source of these data is the RNAGym collection of RNA variant scans (doi:10.1126/science.aae0568).

First the molecules themselves.
B1: tRNA (parent)
chain: GUUCCGUUGGCGUAAUGGUAACGCGUCUCCCUCCUAAGGAGAAGACUGCGGGUUCGAGUCCCGUACGGAACG

This sample holds only a part of the variants without activity. A value given as a limit tells only on which side of the number the result lay.

In this data set the parent is B1. Nature of the data set: yeast fitness relative to wild type (ratio to wild type); higher = fitter; tRNA-Arg(CCU), competitive growth, 37 C, YPD. The method, boiled down: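 Changes in genotype frequencies gave Darwinian fitness relative to wild type. Frequencies were read by 100-nucleotide paired-end sequencing of gene amplicons before and after pooled Saccharomyces cerevisiae strains, carrying tRNA-Arg(CCU) gene variants at the native locus, were competed in YPD at 37°C for 24 hours in six replicates. A genotype was kept only with ≥ 100 starting reads, and estimates < 0.5 were set to 0.5.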
Take A15U A43U A69C: the yeast fitness was found to be 0.697.

Turning to A15U C49G G68C, the yeast fitness was not above 0.5.

On to A15G G25C C55U, for which the yeast fitness was determined as 0.562.

Consider A15U C24G A42C, for which the yeast fitness is not above 0.5.

In the case of A15G G17A C30A, the yeast fitness turned out to be 0.529.

In the case of A15G G17A C33U G39C C55A G67C, the yeast fitness came to 0.66.

As for A15G U54A A70U, the yeast fitness came to 0.564.

Regarding A15G U19G C66U, the yeast fitness was found to be 0.721.

Consider A15G C49G C62G, for which the yeast fitness was not above 0.5.

With A15G C24G G52A C66G G67A, the yeast fitness is not above 0.5.

On to A15G C24A G52A, for which the yeast fitness was not above 0.5.

Turning to A15G U28C U35A G38A C46G, the yeast fitness worked out at 0.552.

A15G C33U A45U C62A: the yeast fitness is not above 0.5.

A15U C34G G51A C66U: the yeast fitness amounted to 0.584.

For the variant A15U C22G C62U, the yeast fitness is not above 0.5.

Consider A15G U28G A42U G48A G67A, for which the yeast fitness is not above 0.5.

A15U C27G U54A: the yeast fitness is not above 0.5.

As to A15U A43G G56C C60U, the yeast fitness was not above 0.5.

On to A15G G18A G48C C61A, for which the yeast fitness is not above 0.5.

Regarding A15G U64C A69C, the yeast fitness was 0.775.

For the variant A15G U35A A70U, the yeast fitness turned out to be 0.572.

For the variant A15G U53A C55A U64G, the yeast fitness stood at 0.571.

For the variant A15G G23C C30A A42C G51C C61A G67A, the yeast fitness is not above 0.5.

Regarding A15U C27G C62A C66A, the yeast fitness is not above 0.5.

On to A15G U26C G56A A69U, for which the yeast fitness was not above 0.5.

As for A15G U19G A40G, the yeast fitness was found to be 0.582.

A15G G23C G38C G52C G58A: the yeast fitness came to 0.507.

As to A15G C31G U35C A43C, the yeast fitness amounted to 0.586.

With A15G U16A A20G A42G, the yeast fitness worked out at 0.577.

On to A15G G38C C49U, for which the yeast fitness was found to be 0.544.

A15G C49U A69U: the yeast fitness is 0.8.

Turning to A15U C22U U54C, the yeast fitness stood at 0.754.

Regarding A15G U19G, the yeast fitness came out at 0.985.

For A15G U19C, the yeast fitness came to 0.985.

For A15G G44U A57U G58A C66G, the yeast fitness is not above 0.5.

Turning to A15U A21C G23C C55A U64A A65C G67A, the yeast fitness was not above 0.5.

For A15U C30G, the yeast fitness is not above 0.5.

Turning to A15U C22U A43C C55U G58A, the yeast fitness is not above 0.5.

As for A15U C34A, the yeast fitness was found to be 0.707.

For A15U C34G, the yeast fitness was not above 0.5.

Consider A15U C31A C60G, for which the yeast fitness was not above 0.5.

On to A15U C31G U54G, for which the yeast fitness was not above 0.5.

In the case of A15U C24G A42C U64C, the yeast fitness is not above 0.5.

Consider A15U C24G G38A, for which the yeast fitness turned out to be 0.551.

Consider A15U A20G U35C G48U C55G, for which the yeast fitness is not above 0.5.

With A15U A65G, the yeast fitness turned out to be 0.649.

A15U A65U: the yeast fitness was 0.775.

As for A15U C31U G52A A57U G58C, the yeast fitness was not above 0.5.

Take A15G G25A U28C U35A G38A C46G C62U: the yeast fitness came out at 0.527.

Turning to A15G C49U C60G, the yeast fitness is not above 0.5.

For A15G C30A A65C, the yeast fitness amounted to 0.609.

As to A15U A40U G68C, the yeast fitness stood at 0.627.

As to A15G G50A G58C C66U, the yeast fitness was not above 0.5.

Take A15G C29A U64C: the yeast fitness is not above 0.5.

Turning to A15U G17A C29G, the yeast fitness is not above 0.5.

As to A15G C31G U35C A37U A57U, the yeast fitness is not above 0.5.

As for A15G G17C C61A, the yeast fitness was not above 0.5.

For the variant A15G C60G C62U, the yeast fitness is not above 0.5.

A15U G18A G58A: the yeast fitness was not above 0.5.

As for A15G C31A A65G, the yeast fitness was not above 0.5.

On to A15G C29A A42C A70U, for which the yeast fitness is not above 0.5.

For the variant A15G C27A A36G A43G A65G, the yeast fitness amounted to 0.571.

As for A15G C27U U28C, the yeast fitness stood at 0.731.

For the variant A15G C34U A40U U54C, the yeast fitness is not above 0.5.

For the variant A15G C29U A43C A69U, the yeast fitness came out at 0.536.

Turning to A15U C33G C62G C66U, the yeast fitness was not above 0.5.

Regarding A15G C24G C29U C34G U35C U54G G67C, the yeast fitness is not above 0.5.

Consider A15G U26G A57G, for which the yeast fitness was determined as 0.611.

On to A15G G56A, for which the yeast fitness amounted to 0.971.

As to A15G C29A A69C, the yeast fitness stood at 0.517.

Regarding A15G G25A C27A G50A, the yeast fitness was found to be 0.592.

For the variant A15G C30A A43G A57U, the yeast fitness stood at 0.529.

Regarding A15G U32G U35C A43C, the yeast fitness is 0.585.

A15G U35A A57G: the yeast fitness was not above 0.5.

With A15G C27A C60G, the yeast fitness was not above 0.5.

For A15G C31G U35C A43C A57C G58A, the yeast fitness is not above 0.5.

On to A15U C27G C49A G52U, for which the yeast fitness is not above 0.5.

With A15U C22G C27G A42C G63C, the yeast fitness was not above 0.5.

As to A15U A43C G67U, the yeast fitness is not above 0.5.

As to A15U A37G C66G, the yeast fitness was not above 0.5.

On to A15G G38A A40C G50A U54A, for which the yeast fitness is not above 0.5.

Regarding A15U C49G A70G, the yeast fitness is 0.576.

A15U C29A C31G C60G: the yeast fitness was 0.618.

In the case of A15G G23C G38C G52C U54C G58A, the yeast fitness is not above 0.5.

On to A15G G17A, for which the yeast fitness was 0.881.

For the variant A15G G18U, the yeast fitness stood at 0.75.

Turning to A15G G18A, the yeast fitness turned out to be 0.793.

A15G G41A A43U G50C: the yeast fitness is not above 0.5.

As for A15U C31U G67A, the yeast fitness was determined as 0.565.

With A15U A21C, the yeast fitness worked out at 0.611.

Consider A15G G44C A57U, for which the yeast fitness is not above 0.5.

As for A15G C29A A36G G39A, the yeast fitness was not above 0.5.

Turning to A15G G17A C29G C31U A65G C66G, the yeast fitness was 0.552.

As for A15G G17C C33A C46A G52A G63C, the yeast fitness was not above 0.5.

A15U A45U C46G: the yeast fitness was not above 0.5.

As to A15G C27G A70U, the yeast fitness stood at 0.543.

For the variant A15G C34G, the yeast fitness came to 0.636.

For the variant A15G G25C, the yeast fitness was found to be 0.987.

Turning to A15G G25A, the yeast fitness was 0.87.

As to A15G U19G A42G, the yeast fitness came to 0.702.

With A15U C22U A70C, the yeast fitness is not above 0.5.

As to A15G C49G C66G G67C, the yeast fitness is not above 0.5.

As for A15U A36U, the yeast fitness is not above 0.5.

For A15U A36C, the yeast fitness is not above 0.5.

Regarding A15G C60U C62U, the yeast fitness amounted to 0.64.

With A15U A21C G23C C55A, the yeast fitness was not above 0.5.

For A15G C24A G63A, the yeast fitness was not above 0.5.

As to A15G C29U C34A A42U, the yeast fitness was not above 0.5.

Turning to A15U C27U A36G G56C, the yeast fitness was not above 0.5.

As to A15G U54G C55U, the yeast fitness is 0.561.

In the case of A15G G23C A37U A65U, the yeast fitness is not above 0.5.

Turning to A15U A37C, the yeast fitness was determined as 0.678.

Regarding A15U A37G, the yeast fitness is 0.66.

With A15U A20G, the yeast fitness is 0.772.

Consider A15U A20C, for which the yeast fitness amounted to 0.646.

On to A15U C22A G23A C24A, for which the yeast fitness is not above 0.5.

Take A15U C24A C34G G39U G58C: the yeast fitness is not above 0.5.

As for A15U C24U A43C, the yeast fitness was found to be 0.573.

With A15G G23C C30A A42C G51C, the yeast fitness is 0.537.

Take A15U C27U C66A: the yeast fitness was not above 0.5.

A15U A21C C24G C29U A42C U59G G67C: the yeast fitness is not above 0.5.

As for A15U A21C C24G C29U A42C U59G G67U, the yeast fitness is not above 0.5.

Take A15G G17A A21C: the yeast fitness is not above 0.5.

For A15G G50C C60U, the yeast fitness is not above 0.5.

For the variant A15U A37U G67C, the yeast fitness was not above 0.5.

Turning to A15G G44A G58A, the yeast fitness was 0.992.

Take A15U A21C C24G C29U A42C: the yeast fitness is not above 0.5.

Consider A15G C31A G41C G56A G58C, for which the yeast fitness is not above 0.5.

On to A15U C46A U59C, for which the yeast fitness was not above 0.5.

For the variant A15U C24G A42C C62U, the yeast fitness was not above 0.5.

On to A15U C29G G48A A69U, for which the yeast fitness is not above 0.5.

Consider A15U A36U G41A, for which the yeast fitness was not above 0.5.

In the case of A15U A57U A70C, the yeast fitness was not above 0.5.

For the variant A15G G23C C30A A42C G44A G51C, the yeast fitness was not above 0.5.

In the case of A15G G25A U32G A40G C60G, the yeast fitness is 0.501.

For the variant A15G U35A A65C, the yeast fitness is not above 0.5.

For A15G U19C G51C C55U, the yeast fitness stood at 0.582.

As to A15G U28C C30U U59A A70C, the yeast fitness was not above 0.5.

A15U G17C C27U C60G: the yeast fitness was not above 0.5.

Regarding A15U A20G C27U G48C A70U, the yeast fitness was not above 0.5.

As for A15G C27U G58C, the yeast fitness came out at 0.717.

In the case of A15U C33G G50U, the yeast fitness was determined as 0.527.

As to A15G C24U C29U C30G U35G A43U, the yeast fitness is not above 0.5.

Regarding A15U C24G C30U A57U, the yeast fitness worked out at 0.832.

With A15G G18A C49A, the yeast fitness was not above 0.5.

For A15U C29A A43C G50C, the yeast fitness is not above 0.5.

Consider A15U C31A C49G A70C, for which the yeast fitness was not above 0.5.

In the case of A15G C24U C29U C30G U35G, the yeast fitness came out at 0.737.

For the variant A15U A42C A43C, the yeast fitness was found to be 0.561.

For the variant A15U C24U A37G, the yeast fitness was not above 0.5.

Consider A15U G17A C34G C46A, for which the yeast fitness was 0.569.

In the case of A15G C34G A37U C49G, the yeast fitness is not above 0.5.

As to A15G U54C C66A, the yeast fitness was not above 0.5.

Regarding A15U C46G C61A A70U, the yeast fitness is not above 0.5.

Consider A15G C24U C34U C61U, for which the yeast fitness was not above 0.5.

Regarding A15U C29A, the yeast fitness was 0.568.

A15U A20G C27A C29A U47G C60G: the yeast fitness was not above 0.5.

With A15U A40G, the yeast fitness worked out at 0.598.

For the variant A15U A40C, the yeast fitness stood at 0.723.

A15U G17A U53C C66U A69U: the yeast fitness was not above 0.5.

Turning to A15G C49G G63C, the yeast fitness was found to be 0.594.

Turning to A15U C49U, the yeast fitness came out at 0.731.

With A15G G23A G48A, the yeast fitness came out at 0.675.

For A15G C29G A37U, the yeast fitness was not above 0.5.

On to A15G U19A U28A, for which the yeast fitness was not above 0.5.

In the case of A15U C24U A37G U54C C66A, the yeast fitness is not above 0.5.

Take A15U C27U C34U G41C U47G: the yeast fitness came out at 0.555.
